ChEMBL document CHEMBL2311495, “Pyrazolo[1,5-c]quinazoline derivatives and their simplified analogues as adenosine receptor antagonists: synthesis, structure-affinity relationships and molecular modeling studies” (Bioorg Med Chem, 2013)
pIC50, pKi: −log10 of the molar value.

What was measured:
Adenosine receptor A2a [1] = biological target: T1, Adenosine receptor A2a (Homo sapiens, UniProt P29274); experiment: Displacement of [3H]ZM241385 from human adenosine A2a receptor expressed in CHO cells at 1 uM by scintillation counting; format: cell-based
How it was run: (§1)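 Membranes of CHO cells expressing hA2A (50 µg protein) incubated with 1 nM [³H]ZM241385 in 50 mM Tris-HCl, 10 mM MgCl₂, pH 7.4, 60 min at 4 °C. Six to eight antagonist concentrations, or 1 µM for percent inhibition. Filtration and counting. Ki by Cheng–Prusoff from IC50, mean ± SEM of four duplicate experiments.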

[2] = biological target: T2, Adenosine receptor A1 (Homo sapiens) (UniProt P30542); experiment: Displacement of [3H]DPCPX from human adenosine A1 receptor expressed in CHO cells at 1 uM by scintillation counting; format: cell-based
T2 sequence (whole entry): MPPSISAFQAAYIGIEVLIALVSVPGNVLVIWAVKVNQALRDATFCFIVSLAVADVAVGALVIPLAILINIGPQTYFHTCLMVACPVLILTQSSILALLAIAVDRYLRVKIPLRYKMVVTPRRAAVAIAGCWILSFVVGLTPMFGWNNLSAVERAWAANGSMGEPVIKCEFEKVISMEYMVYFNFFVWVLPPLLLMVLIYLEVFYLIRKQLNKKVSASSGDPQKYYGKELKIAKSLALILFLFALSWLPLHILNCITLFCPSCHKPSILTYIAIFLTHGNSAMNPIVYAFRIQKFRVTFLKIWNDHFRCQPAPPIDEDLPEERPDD
How it was run: (§2)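 hA1 CHO membranes (50 µg protein) incubated with 1 nM [³H]DPCPX in 50 mM Tris-HCl pH 7.4 for 120 min at 25 °C. Six to eight antagonist concentrations, or 1 µM for % inhibition. Nonspecific binding taken with 1 µM DPCPX. Bound ligand filtered and counted. Ki from IC50 via Cheng–Prusoff, four separate assays in duplicate.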

[3] = biological target: T3, Adenosine receptor A2b (Homo sapiens) (UniProt P29275); experiment: Antagonist activity at human adenosine A2b receptor transfected in CHO cells assessed as inhibition of NECA-induced cAMP accumulation at 1 uM by scintillation counting; format: functional, cell-based
T3 sequence (whole entry): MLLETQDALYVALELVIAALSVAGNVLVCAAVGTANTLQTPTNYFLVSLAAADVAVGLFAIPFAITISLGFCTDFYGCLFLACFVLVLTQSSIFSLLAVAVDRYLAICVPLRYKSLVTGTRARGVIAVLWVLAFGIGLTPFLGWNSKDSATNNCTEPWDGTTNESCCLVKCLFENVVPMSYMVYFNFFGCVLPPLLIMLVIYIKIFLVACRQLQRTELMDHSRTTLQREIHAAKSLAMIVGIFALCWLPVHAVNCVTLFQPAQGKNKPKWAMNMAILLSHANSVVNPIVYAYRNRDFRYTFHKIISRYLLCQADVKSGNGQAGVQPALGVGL
How it was run: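 CHO cells stably expressing hA2B (1 × 10⁶/assay), pre-incubated 10 min at 37 °C, pH 7.4, with adenosine deaminase 2 IU/ml and Ro 20-1724 as PDE inhibitor. Stimulated by 200 nM NECA, compounds tested at 1 µM, result given as percent inhibition. Stopped with cold 6% TCA, ether-extracted, cAMP measured by [³H]cAMP competition with beef adrenal binding protein.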

Adenosine receptor A3 [4] = biological target: T4, Adenosine receptor A3 (Homo sapiens, UniProt P0DMS8); experiment: Displacement of [125I]AB-MECA from human adenosine A3 receptor expressed in CHO cells by scintillation counting; format: cell-based
T4 sequence (P0DMS8 whole entry): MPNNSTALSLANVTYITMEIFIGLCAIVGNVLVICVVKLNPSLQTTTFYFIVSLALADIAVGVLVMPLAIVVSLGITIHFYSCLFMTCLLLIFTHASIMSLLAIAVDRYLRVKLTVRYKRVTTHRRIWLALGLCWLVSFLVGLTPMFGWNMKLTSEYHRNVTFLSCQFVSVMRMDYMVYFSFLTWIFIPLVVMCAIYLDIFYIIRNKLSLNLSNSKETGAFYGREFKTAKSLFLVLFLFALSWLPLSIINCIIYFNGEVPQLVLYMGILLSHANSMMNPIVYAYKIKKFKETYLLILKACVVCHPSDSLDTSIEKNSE
How it was run: (§3)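 hA3 CHO membranes (50 µg protein) incubated with 0.5 nM [¹²⁵I]AB-MECA in 50 mM Tris-HCl, 10 mM MgCl₂, 1 mM EDTA, pH 7.4, for 120 min at 4 °C. Six to eight ligand concentrations, or single 1 µM for % inhibition. Nonspecific binding defined with 1 µM AB-MECA. Filtration on GF/B, counting. Ki by Cheng–Prusoff, mean ± SEM of four duplicate assays.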

[5] = biological target: T5, Adenosine receptor A3 (Homo sapiens) (UniProt P0DMS8); experiment: Displacement of [125I]AB-MECA from human adenosine A3 receptor expressed in CHO cells at 1 uM by scintillation counting; format: cell-based; how it was run: as §3
T5 sequence (whole entry): T4 sequence (P0DMS8 whole entry)

Adenosine receptor A2a [6] = biological target: T1, Adenosine receptor A2a; experiment: Displacement of [3H]ZM241385 from human adenosine A2a receptor expressed in CHO cells by scintillation counting; format: cell-based; how it was run: as §1
Adenosine receptor A1 = biological target: T6, Adenosine receptor A1 (Homo sapiens, UniProt P30542); experiment: Displacement of [3H]DPCPX from human adenosine A1 receptor expressed in CHO cells by scintillation counting; format: cell-based; how it was run: as §2
T6 sequence (P30542 whole entry): T2 sequence (whole entry)

Adenosine receptor A2b = biological target: T7, Adenosine receptor A2b (Homo sapiens, UniProt P29275); experiment: Antagonist activity at human adenosine A2b receptor transfected in CHO cells assessed as inhibition of NECA-induced cAMP accumulation by scintillation counting; format: functional, cell-based
T7 sequence (P29275 whole entry): T3 sequence (whole entry)

Adenosine receptor A3 [7] = biological target: T4, Adenosine receptor A3; experiment: Activity at human adenosine A3 receptor transfected in CHO cells assessed as Cl-IB-MECA-inhibited cAMP accumulation by scintillation counting; format: functional, cell-based
How it was run: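 hA3-transfected CHO cells (1 × 10⁶/assay), trypsinised, pre-incubated 10 min at 37 °C in buffered salt/glucose medium pH 7.4 with adenosine deaminase 2 IU/ml and Ro 20-1724. cAMP response inhibited by 100 nM Cl-IB-MECA. Stopped with cold 6% TCA, ether-extracted, cAMP read by [³H]cAMP competition binding to beef adrenal binding protein. IC50 as mean ± SEM of four experiments.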

T1 sequence (P29274 whole entry): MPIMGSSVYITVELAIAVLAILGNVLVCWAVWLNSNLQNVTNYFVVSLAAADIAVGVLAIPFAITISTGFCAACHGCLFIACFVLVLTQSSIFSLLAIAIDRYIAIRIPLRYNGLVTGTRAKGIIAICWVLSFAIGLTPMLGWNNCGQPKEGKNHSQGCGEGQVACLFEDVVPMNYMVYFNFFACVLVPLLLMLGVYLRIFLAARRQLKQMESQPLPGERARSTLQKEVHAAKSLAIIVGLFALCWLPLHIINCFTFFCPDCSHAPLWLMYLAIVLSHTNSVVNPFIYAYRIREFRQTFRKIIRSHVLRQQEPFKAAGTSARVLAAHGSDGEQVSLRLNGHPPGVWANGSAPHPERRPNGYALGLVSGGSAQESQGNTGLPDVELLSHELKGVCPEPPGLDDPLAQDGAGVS

## Nc1ccccc1-c1cc(-c2cccs2)n[nH]1
Adenosine receptor A2a [1]
  inhibition: 1%
[2]
  inhibition: 2%
[3]
  inhibition: 3%

## CCOC(=O)c1cc2c3ccccc3[nH]c(=O)n2n1
Adenosine receptor A3 [4]
  pKi: 6.50

## Oc1nc2ccccc2c2cc(-c3ccccc3)nn12
[5]
  inhibition: 28%
Adenosine receptor A2a [1]
  inhibition: 1%
[2]
  inhibition: 12%
[3]
  inhibition: 4%

## CCOC(=O)c1nn2c(=O)[nH]c3ccccc3c2c1C(=O)OCC
Adenosine receptor A2a [1]
  inhibition: 1%
[2]
  inhibition: 12%
[3]
  inhibition: 5%
Adenosine receptor A3 [4]
  pKi: 7.00

## CCOC(=O)c1cc2c3ccccc3nc(O)n2n1
Adenosine receptor A2a [1]
  inhibition: 5%
[2]
  inhibition: 3%
[3]
  inhibition: 3%

## O=C(OCc1ccccc1)c1cc2c3ccccc3[nH]c(=O)n2n1
[5]
  inhibition: 1%
Adenosine receptor A2a [1]
  inhibition: 4%
[2]
  inhibition: 3%
[3]
  inhibition: 2%

## COc1ccc(-c2cc(-c3ccccc3N)[nH]n2)cc1
Adenosine receptor A2a [1]
  inhibition: 9%
[2]
  inhibition: 2%
[3]
  inhibition: 5%

## O=C(NCc1ccccc1)c1cc2c3ccccc3[nH]c(=O)n2n1
[5]
  inhibition: 25%
Adenosine receptor A2a [1]
  inhibition: 5%
[2]
  inhibition: 2%
[3]
  inhibition: 1%

## Nc1nc2ccccc2c2cc(-c3ccco3)nn12
[5]
  inhibition: 35%
Adenosine receptor A2a [6]
  pKi: 7.10
Adenosine receptor A1
  pKi: 7.46
Adenosine receptor A2b
  pIC50: 6.92

## Nc1nc2ccccc2c2cc(-c3cccs3)nn12
[5]
  inhibition: 18%
Adenosine receptor A2a [1]
  inhibition: 20%
[2]
  inhibition: 44%
[3]
  inhibition: 3%

## O=C(Nc1nc2ccccc2c2cc(-c3ccccc3)nn12)c1ccccc1
Adenosine receptor A2a [1]
  inhibition: 1%
[2]
  inhibition: 1%
[3]
  inhibition: 4%
Adenosine receptor A3 [4]
  pKi: 6.28

## COC(=O)c1cc2c3ccccc3nc(O)n2n1
Adenosine receptor A2a [1]
  inhibition: 3%
[2]
  inhibition: 1%
[3]
  inhibition: 6%

## Oc1nc2ccccc2c2cc(-c3cccs3)nn12
Adenosine receptor A2a [1]
  inhibition: 20%
Adenosine receptor A3 [7]
  pIC50: 6.58
[2]
  inhibition: 7%
[3]
  inhibition: 6%
Adenosine receptor A3 [4]
  pKi: 7.40

## Oc1ccccc1-c1cc(-c2ccccc2)[nH]n1
[5]
  inhibition: 7%
Adenosine receptor A2a [1]
  inhibition: 1%
[2]
  inhibition: 13%
[3]
  inhibition: 4%

## Oc1nc2ccccc2c2cc(-c3ccccn3)nn12
Adenosine receptor A2a [1]
  inhibition: 1%
[2]
  inhibition: 4%
[3]
  inhibition: 2%
Adenosine receptor A3 [4]
  pKi: 6.60

## COc1ccc(-c2cc(-c3ccccc3N)n[nH]2)cc1
Adenosine receptor A3 [4]
  pKi: 6.32

## Nc1nc2ccccc2c2cc(-c3ccccc3)nn12
[5]
  inhibition: 15%
Adenosine receptor A2a [1]
  inhibition: 5%
[2]
  inhibition: 1%
[3]
  inhibition: 3%

## COC(=O)c1cc2c3ccccc3[nH]c(=O)n2n1
Adenosine receptor A3 [4]
  pKi: 6.36

## CCOC(=O)c1ccccc1-c1cc(-c2cccs2)n[nH]1
[5]
  inhibition: 23%
Adenosine receptor A2a [1]
  inhibition: 1%
[2]
  inhibition: 3%
[3]
  inhibition: 2%

## Oc1nc2ccccc2c2cc(-c3ccco3)nn12
Adenosine receptor A2a [1]
  inhibition: 1%
Adenosine receptor A3 [7]
  pIC50: 6.86
[2]
  inhibition: 5%
[3]
  inhibition: 3%
Adenosine receptor A3 [4]
  pKi: 7.10

## CC(C)OC(=O)c1cc2c3ccccc3nc(O)n2n1
Adenosine receptor A2a [1]
  inhibition: 1%
[2]
  inhibition: 1%
[3]
  inhibition: 4%
Adenosine receptor A3 [4]
  pKi: 6.35

## Oc1nc2ccccc2c2cc(-c3ccccc3F)nn12
Adenosine receptor A2a [1]
  inhibition: 11%
[2]
  inhibition: 1%
[3]
  inhibition: 1%
Adenosine receptor A3 [4]
  pKi: 6.85

## Nc1ccccc1-c1cc(-c2ccccc2)n[nH]1
Adenosine receptor A2a [1]
  inhibition: 1%
[2]
  inhibition: 9%
[3]
  inhibition: 2%
Adenosine receptor A3 [4]
  pKi: 6.17

## Oc1nc2ccccc2c2cc(-c3ccc(Cl)cc3)nn12
Adenosine receptor A2a [1]
  inhibition: 1%
Adenosine receptor A3 [7]
  pIC50: 7.09
[2]
  inhibition: 6%
[3]
  inhibition: 3%
Adenosine receptor A3 [4]
  pKi: 7.64

## Nc1ccccc1-c1cc(-c2cccs2)[nH]n1
Adenosine receptor A3 [4]
  pKi: 6.22

## Nc1ccccc1-c1cc(-c2ccco2)n[nH]1
[5]
  inhibition: 1%
Adenosine receptor A2a [1]
  inhibition: 6%
[2]
  inhibition: 4%
[3]
  inhibition: 1%

## COc1ccc(-c2cc3c4ccccc4[nH]c(=O)n3n2)cc1
Adenosine receptor A2a [1]
  inhibition: 1%
Adenosine receptor A3 [7]
  pIC50: 6.49
[2]
  inhibition: 4%
[3]
  inhibition: 2%
Adenosine receptor A3 [4]
  pKi: 7.00

## Cc1ccc(-c2cc3c4ccccc4nc(O)n3n2)cc1
Adenosine receptor A2a [1]
  inhibition: 12%
Adenosine receptor A3 [7]
  pIC50: 7.06
[2]
  inhibition: 1%
[3]
  inhibition: 2%
Adenosine receptor A3 [4]
  pKi: 7.60

## Oc1ccccc1-c1n[nH]c(-c2ccccc2)n1
[5]
  inhibition: 39%
Adenosine receptor A2a [1]
  inhibition: 2%
[2]
  inhibition: 47%
[3]
  inhibition: 8%

## COc1ccc(-c2cc3c4ccccc4nc(N)n3n2)cc1
[5]
  inhibition: 45%
Adenosine receptor A2a [1]
  inhibition: 15%
[2]
  inhibition: 7%
[3]
  inhibition: 3%
